Screens deposited in PubChem BioAssay by several laboratories.
L major viab: Leishmania major promastigote growth inhibition | Leishmania major promastigotes, resazurin fluorescence viability | inhibition, % at 10 µM | hit rate 9% among 200,000 | AID 1063; in the data active means inhibition above about 50%;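 further: promastigotes grown with compound for 44 hours at 28 °C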
T cruzi inh: T. cruzi replication inhibition; T. cruzi beta-gal in NIH3T3, luminescence, 90 h; hit rate 1.4% among 300,000; inhibition, % (test concentration not listed);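 active means mean inhibition across valid replicates above about 55%, limit read from the data; inconclusive means mean below that limit but half or more replicates reach it; inactive means mean below it, under half of replicates reach it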;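 further: signal also drops with host cell toxicity which is not excluded here; 0% = plate median of DMSO wells and 100% = zero luminescence signal; higher percent means less beta-gal luminescence so fewer parasites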
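Incubation – ≥90 h infection period, 3 h prior cell attachment · System – NIH/3T3 fibroblasts plus reporter T. cruzi · Doses – compound pinned at 50 nL/well, DMSO · Read-out basis – percent inhibition of parasite-derived β-gal signal · Signal – luminescent β-galactosidase signal after 60 min lysis · Also added – 5000 T. cruzi trypomastigotes/well · Medium – Low-serum DMEM with 2% FBS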
NALP1 yeast inh: inhibitors of NALP1 inflammasome in yeast | inhibition, % at 10 µM | S. cerevisiae NALP1/ASC/caspase-1 growth, X-gal OD620, 72 h | hit rate 0.61% among 280,000; in the data active means inhibition mostly above about 24%, no sharp cut-off; inactive means mostly below about 32%
NLRP3 yeast inh: inhibitors of NALP3 inflammasome in yeast. hit rate 0.39% among 330,000. AID 2825. inhibition, % at 10 µM. Yeast reconstituted NLRP3/ASC/caspase-1, beta-gal luminescence, 24 h;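 active means inhibition of 50% or more; inactive means inhibition below 50%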;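 further: plate controls were induced DMSO wells for no effect and uninduced yeast grown without galactose for full effect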
Calb FLC: C. albicans growth modulation with fluconazole; C. albicans CaCi-2 + fluconazole, Alamar Blue growth, 48 h; growth inhibition, % (test concentration not listed); hit rate 0.57% among 300,000;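 active means growth inhibition above about 58% in most replicates, limit read from the data, passing the limit was not always enough; inconclusive means exactly half the replicates above a set limit; inactive means most replicates below a set limit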;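 further: all wells also contain fluconazole at 8 µg/ml as a sub-toxic cotreatment; 0% = median of DMSO wells and 100% = median of geldanamycin control wells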
PolyA inhibitor: yeast polyadenylation inhibition | hit rate 0.02% among 300,000 | AID 1875 | S. cerevisiae SKY197-pL101 polyadenylation reporter, beta-gal luminescence; efflux-impaired pdr1/pdr3 knockout yeast; score 100 = 6 SD above DMSO | activity score, % at 12 µM;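 active means lowest replicate activity score at least 50, where 100 means six control SD above control mean; inconclusive means lowest score under 50 but half or more replicates reach 50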;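 further: yeast exposed to compound for 9 h at 30 °C; higher score means more reporter readthrough which indicates perturbed polyadenylation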
* hit, by the source's call; ? = inconclusive; · = no result shown. This is one part of a sample in which hits are shown more often than they occur.

SMILES | L major viab | T cruzi inh | NALP1 yeast inh | NLRP3 yeast inh | Calb FLC | PolyA inhibitor
COc1cc2c(cc1OC)C(C1C(=O)CC(C)(C)CC1=O)N(C(=O)CCl)CC2 (stereo not given) | 26 | -13 | 26 | 4 | -6 | 3
O=Nc1ccc(NOC(=O)c2ccccc2Br)cc1 | 73* | 4 | 24 | 27 | 25 | -30
CCOc1cc(NC(=O)c2ccco2)c(OCC)cc1NC(=O)Cc1cccc(OC)c1 | 63* | 28 | -1 | 11 | -2 | 0
CNC(=O)/C(C#N)=C/c1c(N(Cc2ccccc2)Cc2ccccc2)nc2c(C)cccn2c1=O | 72* | 13 | 23 | · | -3 | 3
CCOc1ccc(N(C(=O)CNC(=O)c2cccs2)C(C(=O)NCC2CCCO2)c2ccc(OC)c(OC)c2)cc1 (stereo not given) | -3 | -1 | 2 | 14 | -5 | -12
COc1cc2nc(CN3CCN(S(=O)(=O)c4ccc(Br)cc4)CC3)[nH]c(=O)c2cc1OC | · | · | · | 7 | · | ·
O=C(CSc1nc2cc(Cl)ccc2o1)c1cccs1 | 57* | 13 | 0 | 16 | -14 | -13
CCN(Cc1ccccc1)S(=O)(=O)c1cc(C(=O)NCC2CCCCC2)ccc1OC | 98* | 26 | 33 | 8 | 34 | 20
COc1ccc(S(=O)(=O)NC(CC(C)C)C(=O)NC(C)c2cccs2)cc1 (stereo not given) | · | · | · | 3 | · | ·
O=C(CCn1c(=O)[nH]c2ccsc2c1=O)Nc1ccc(F)c(F)c1 | 9 | 10 | -8 | 13 | -2 | 7
Cc1ccccc1C(=O)NNC(=O)CCc1ccccc1 | -1 | 0 | 6 | 11 | -14 | -5
O=C(COC(=O)C1CC2C=CC1C2)Nc1cccc(S(=O)(=O)N2CCOCC2)c1 (stereo not given) | · | -3 | 17 | -1 | -2 | 8
O=[N+]([O-])c1cccc(/C=N/n2cnnc2)c1O | 68* | -1 | 16 | 23 | -4 | 15
COc1ccc(CCNC(=O)[C@@H](NC(=O)N2CC(=O)Nc3ccccc32)C(C)C)cc1OC | · | -31 | 1 | 11 | -5 | 6
CN1CCN(C(CNS(=O)(=O)c2ccc(Cl)cc2)c2cccnc2)CC1 (stereo not given) | -1 | 44 | 7 | 1 | 1 | 8
N#CC1=C(N)OC2=C(C(=O)CC(c3ccccc3)C2)C1c1cccnc1 (stereo not given) | 93* | 55* | 32 | -5 | -7 | -3
O=C(Nc1nc2cc3c(cc2s1)OCO3)C1CC1 | · | 56* | · | 16 | 6 | 5
c1ccc2nc(-c3nccs3)ccc2c1 | -2 | -17 | -5 | 3 | -3 | -22
Cc1cccc(C)c1NC(=O)COC(=O)c1ccc2[nH]c3c(c2c1)CCCC3 | 6 | 14 | 2 | 2 | -9 | 29
COCCn1c(C2CCCCC2)nc2sc3ccccc3c(=O)c2c1=O | 21 | 55* | 26 | 5 | -19 | 8
COc1cc(-c2nc3ccccn3c2NCC2CCCO2)ccc1O (stereo not given) | 14 | -6 | -4 | 12 | 8 | 2
Fc1ccc(C2CCCN2Cc2nc(Cc3ccccc3F)no2)cc1 (stereo not given) | 31 | 13 | 24* | 0 | -12 | -2
Cc1ccc(C2C3CSCC=C3C(C#N)=C(N)C2(C#N)C#N)cc1 (stereo not given) | 61* | -1 | 28 | 5 | 90* | -45
COC(=O)C1=C(CN2CCCc3ccccc32)NC(=O)NC1c1ccc(F)cc1 (stereo not given) | 11 | 4 | 2 | 5 | 0 | -6
O=S(=O)(c1ccc2c(c1)OCCO2)N1CCN(Cc2ccc3c(c2)OCO3)CC1 | 73* | 13 | 4 | 9 | -46 | 3
SMILES | L major viab | T cruzi inh | NALP1 yeast inh | NLRP3 yeast inh | Calb FLC | PolyA inhibitor
O=S(=O)(c1ccc(S(=O)(=O)N2CCN(Cc3ccccc3)CC2)cc1)N1CCOCC1 | -1 | 0 | 7 | · | 8 | -19
Cc1cc(Br)cc(C)c1OCCCCN(C)C | 100* | 63* | 18 | 11 | -24 | -3
Cc1ccc(CNC(=O)C(Cc2ccccc2)NS(=O)(=O)c2cccs2)cc1 (stereo not given) | 59* | 0 | 7 | 17 | -27 | 4
Brc1cc2c(cc1/C=N/Nc1nc(N3CCCCC3)nc(N3CCCCC3)n1)OCO2 | 67* | · | 12 | · | · | ·
CC(C)c1ccc(-c2cc(C(=O)N3N=C(C(F)F)CC3(O)C(F)F)c3ccccc3n2)cc1 (stereo not given) | 93* | 69* | 13 | 14 | 3 | 2
CC12CCC(C/C1=N/NC(=O)Nc1ccccc1)C2(C)C (stereo not given) | 95* | 25 | -32 | 2 | -15 | -15
